One test has as its system SW-620. Kind of test: Antiproliferative activity against human SW620 cells after 48 hrs by SRB assay. The format is functional. Particulars: SW-620, 48 h. In short, it runs like this:
(§1)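 Run in the NCI screen of about 60 human tumour cell lines. Cells were exposed to compound for 48 h at five concentrations from 10^-8 to 10^-4 M, then fixed and stained for protein with sulforhodamine B. Absorbance was read at 515 nm. Percent growth was calculated from time-zero, untreated-control and treated readings, and replicate experiments were averaged.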
For orientation: The SRB assay estimates cell density from bound dye.

The next test concerns MDA-MB-435. The experiment in a line: Antiproliferative activity against human MDA-MB-435 cells after 48 hrs by SRB assay. The format is functional. Conditions: MDA-MB-435, 48 h. In short, it runs like this: as §1
In a further test the test system is OVCAR-3. The experiment in a line: Antiproliferative activity against human OVCAR3 cells after 48 hrs by SRB assay. The test is classed as functional. Particulars: OVCAR-3, 48 h. In outline:
as §1

The subject of another test is CAKI-1. Kind of test: Antiproliferative activity against human CAKI-1 cells after 48 hrs by SRB assay. The test is classed as functional. Conditions: CAKI-1, 48 h. In short, it runs like this: as §1
For the next test, the system named is MCF7. Kind of test: Antiproliferative activity against human MCF7 cells after 48 hrs by SRB assay. The test is classed as functional. Particulars: MCF7, 48 h. In outline: as §1
A further test deals with EKVX. The experiment in a line: Antiproliferative activity against human EKVX cells after 48 hrs by SRB assay. The test is classed as functional. In outline:
as §1

The subject of the next test is HT-29. Kind of test: Antiproliferative activity against human HT-29 cells after 48 hrs by SRB assay. The format is functional. Particulars: HT-29, 48 h. In outline: as §1
The subject of the next test is SNB-19. The experiment in a line: Antiproliferative activity against human SNB19 cells after 48 hrs by SRB assay. The format is functional. Particulars: SNB-19, 48 h. In short, it runs like this:
as §1

A further test concerns UACC-257. Kind of test: Antiproliferative activity against human UACC257 cells after 48 hrs by SRB assay. The test is classed as functional. Particulars: UACC-257, 48 h. In short, it runs like this: as §1
The subject of a further test is TK-10. Kind of test: Antiproliferative activity against human TK10 cells after 48 hrs by SRB assay. The format is functional. Particulars: TK-10, 48 h. In outline:
as §1

The target of test [1] is T1, RAC-alpha serine/threonine-protein kinase (Homo sapiens, UniProt P31749). Kind of test: Inhibition of recombinant AKT1 using GSK3 as substrate assessed as inhibition of [33P]Phosphate incorporation into substrate after 80 mins by scintillation counting. In short, it runs like this:
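Recombinant AKT1 was assayed radiometrically with [33P]-ATP (about 5×10^5 cpm/well) and GSK3(14-27) substrate at 2000 ng/50 µL. Buffer was 60 mM HEPES-NaOH pH 7.5 with 3 mM MgCl2 and 3 mM MnCl2, and compound was added in 10% DMSO. After 80 min at 30 °C the reaction was stopped with 2% phosphoric acid, washed with 0.9% NaCl and 33P incorporation counted by scintillation.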

In test [2] the target is T2, Aurora kinase B (Homo sapiens, UniProt Q96GD4). The experiment in a line: Inhibition of recombinant Aurora B using tetra(LRRWSLG) as substrate assessed as inhibition of [33P]Phosphate incorporation into substrate after 80 mins by scintillation counting.
T2 sequence (Q96GD4 whole entry): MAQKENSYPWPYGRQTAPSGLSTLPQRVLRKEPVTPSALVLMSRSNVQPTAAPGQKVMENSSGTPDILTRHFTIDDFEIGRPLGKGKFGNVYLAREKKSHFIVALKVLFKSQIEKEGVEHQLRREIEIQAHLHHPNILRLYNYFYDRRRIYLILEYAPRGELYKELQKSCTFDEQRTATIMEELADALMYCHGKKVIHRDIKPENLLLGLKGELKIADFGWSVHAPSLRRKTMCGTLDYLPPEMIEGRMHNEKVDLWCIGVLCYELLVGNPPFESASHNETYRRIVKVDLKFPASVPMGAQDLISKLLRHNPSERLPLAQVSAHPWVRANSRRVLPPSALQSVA
The target in test [3] is T3, Focal adhesion kinase 1 (Homo sapiens, UniProt Q05397). Kind of test: Inhibition of recombinant FAK using poly(Glu,Tyr)4 as substrate assessed as inhibition of [33P]Phosphate incorporation into substrate after 80 mins by scintillation counting.
Target sequence in this assay (Q05397 whole entry): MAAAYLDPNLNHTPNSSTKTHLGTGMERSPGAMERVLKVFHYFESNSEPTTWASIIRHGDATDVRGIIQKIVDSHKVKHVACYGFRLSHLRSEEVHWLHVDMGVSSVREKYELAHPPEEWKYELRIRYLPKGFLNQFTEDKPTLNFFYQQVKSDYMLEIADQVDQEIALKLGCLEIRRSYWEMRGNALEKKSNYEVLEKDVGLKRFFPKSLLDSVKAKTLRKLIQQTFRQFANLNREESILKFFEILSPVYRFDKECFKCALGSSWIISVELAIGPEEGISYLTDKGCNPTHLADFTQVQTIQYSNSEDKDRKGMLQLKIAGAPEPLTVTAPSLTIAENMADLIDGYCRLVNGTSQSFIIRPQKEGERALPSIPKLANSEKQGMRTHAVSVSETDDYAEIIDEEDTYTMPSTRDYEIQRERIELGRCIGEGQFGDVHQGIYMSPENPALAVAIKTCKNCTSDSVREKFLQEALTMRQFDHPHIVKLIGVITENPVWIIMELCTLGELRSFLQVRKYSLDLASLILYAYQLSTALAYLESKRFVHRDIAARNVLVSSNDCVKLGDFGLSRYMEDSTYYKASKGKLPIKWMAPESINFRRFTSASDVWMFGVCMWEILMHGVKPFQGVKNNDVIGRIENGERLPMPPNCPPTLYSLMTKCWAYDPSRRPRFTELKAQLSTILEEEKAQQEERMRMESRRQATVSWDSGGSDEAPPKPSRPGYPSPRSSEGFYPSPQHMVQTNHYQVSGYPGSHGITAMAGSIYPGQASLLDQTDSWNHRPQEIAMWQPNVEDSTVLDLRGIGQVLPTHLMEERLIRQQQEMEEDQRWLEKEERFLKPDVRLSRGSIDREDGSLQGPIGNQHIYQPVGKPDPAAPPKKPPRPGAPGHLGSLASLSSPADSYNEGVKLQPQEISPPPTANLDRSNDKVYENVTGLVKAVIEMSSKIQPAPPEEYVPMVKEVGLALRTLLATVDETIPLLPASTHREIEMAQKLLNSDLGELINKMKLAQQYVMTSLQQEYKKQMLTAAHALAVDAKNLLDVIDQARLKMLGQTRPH
Test [4] addresses T4, Serine/threonine-protein kinase PLK1 (Homo sapiens, UniProt P53350). The experiment in a line: Inhibition of recombinant PLK1 using RBERCHKtide as substrate assessed as inhibition of [33P]Phosphate incorporation into substrate after 80 mins by scintillation counting. In short, it runs like this:
(§2)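 PLK1 (recombinant) was phosphorylating RBER-CHKtide at 2000 ng/50 µL with [33P]-ATP (about 5×10^5 cpm/well). Buffer was 60 mM HEPES-NaOH pH 7.5 with 3 mM MgCl2 and 3 mM MnCl2. After 80 min at 30 °C, 2% phosphoric acid stopped the reaction and wells were washed with saline. Incorporated 33P was counted, with residual activity relative to enzyme-free and inhibitor-free controls.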

Test [5] addresses T5, Vascular endothelial growth factor receptor 2 (Homo sapiens, UniProt P35968). Kind of test: Inhibition of recombinant VEGFR2 using poly(Glu,Tyr)4 as substrate assessed as inhibition of [33P]Phosphate incorporation into substrate after 80 mins by scintillation counting.
The target of test [6] is T1, RAC-alpha serine/threonine-protein kinase. Kind of test: Inhibition of recombinant AKT1 using GSK3 as substrate assessed as inhibition of [33P]Phosphate incorporation into substrate at <10 uM after 80 mins by scintillation counting. In short, it runs like this: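 Recombinant AKT1 was assayed radiometrically with [33P]-ATP (about 5×10^5 cpm/well) and GSK3(14-27) substrate at 2000 ng/50 µL. Buffer was 60 mM HEPES-NaOH pH 7.5 with 3 mM MgCl2 and 3 mM MnCl2, and compound was added in 10% DMSO. After 80 min at 30 °C the reaction was stopped with 2% phosphoric acid, washed with 0.9% NaCl and 33P incorporation counted by scintillation. Residual activity was set against no-enzyme and no-inhibitor controls.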

In test [7] the target is T2, Aurora kinase B. Kind of test: Inhibition of recombinant Aurora B using tetra(LRRWSLG) as substrate assessed as inhibition of [33P]Phosphate incorporation into substrate at <10 uM after 80 mins by scintillation counting. In outline:
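Recombinant Aurora B was assayed with [33P]-ATP (about 5×10^5 cpm/well) and tetra(LRRWSLG) substrate at 500 ng/50 µL. Buffer was 60 mM HEPES-NaOH pH 7.5 with 3 mM MgCl2 and 3 mM MnCl2. Incubation ran 80 min at 30 °C and was stopped with 2% phosphoric acid, then washed with saline. Bound 33P was counted by scintillation, with activity normalised to no-enzyme (0%) and no-inhibitor (100%) controls.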

The target in test [8] is T3, Focal adhesion kinase 1. The experiment in a line: Inhibition of recombinant FAK using poly(Glu,Tyr)4 as substrate assessed as inhibition of [33P]Phosphate incorporation into substrate at <10 uM after 80 mins by scintillation counting. In short, it runs like this: (§3)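 FAK and VEGF-R2 were each tested as recombinant kinase with poly(Glu,Tyr)4:1 substrate at 125 ng/50 µL and [33P]-ATP (about 5×10^5 cpm/well). Buffer was 60 mM HEPES-NaOH pH 7.5 with 3 mM MgCl2 and 3 mM MnCl2. Reactions ran 80 min at 30 °C and were quenched with 2% phosphoric acid and washed with 0.9% NaCl. Scintillation counts were normalised between no-enzyme and uninhibited controls.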

The target in test [9] is T5, Vascular endothelial growth factor receptor 2. The experiment in a line: Inhibition of recombinant VEGFR2 using poly(Glu,Tyr)4 as substrate assessed as inhibition of [33P]Phosphate incorporation into substrate at <10 uM after 80 mins by scintillation counting. In short, it runs like this: as §3
For test [10], the target named is T4, Serine/threonine-protein kinase PLK1. Kind of test: Inhibition of recombinant PLK1 using RBERCHKtide as substrate assessed as inhibition of [33P]Phosphate incorporation into substrate at <10 uM after 80 mins by scintillation counting. In outline:
as §2

The target of test [11] is T6, NUAK family SNF1-like kinase 1 (Homo sapiens) (UniProt O60285).
T6 sequence (whole entry): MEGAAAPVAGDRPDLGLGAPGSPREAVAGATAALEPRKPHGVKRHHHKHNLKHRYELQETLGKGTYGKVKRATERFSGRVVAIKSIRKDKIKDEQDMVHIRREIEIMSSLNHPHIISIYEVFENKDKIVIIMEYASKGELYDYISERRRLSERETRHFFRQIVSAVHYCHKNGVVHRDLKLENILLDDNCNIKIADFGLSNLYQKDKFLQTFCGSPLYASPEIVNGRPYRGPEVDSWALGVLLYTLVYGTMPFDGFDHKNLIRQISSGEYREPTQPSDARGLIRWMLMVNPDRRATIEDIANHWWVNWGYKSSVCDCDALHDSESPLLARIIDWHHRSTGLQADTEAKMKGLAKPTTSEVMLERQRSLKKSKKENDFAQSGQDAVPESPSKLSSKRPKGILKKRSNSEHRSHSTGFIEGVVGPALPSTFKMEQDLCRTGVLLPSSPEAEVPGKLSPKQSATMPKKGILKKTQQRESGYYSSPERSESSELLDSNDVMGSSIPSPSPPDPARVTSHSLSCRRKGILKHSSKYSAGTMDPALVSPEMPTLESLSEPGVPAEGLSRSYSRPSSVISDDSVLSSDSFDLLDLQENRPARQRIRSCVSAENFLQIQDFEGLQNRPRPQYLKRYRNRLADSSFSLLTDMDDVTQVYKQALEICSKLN
The experiment in a line: Inhibition of recombinant ARK5 at <10 uM by radiometric kinase assay. In short, it runs like this: (§4)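 Recombinant kinases were tested in a radiometric 33P-ATP assay in 60 mM HEPES-NaOH pH 7.5 with 3 mM MgCl2 and 3 mM MnCl2, with compound added in 10% DMSO. Incubation was 80 min at 30 °C, stopped with 2% phosphoric acid and washed. 33P incorporation was scintillation-counted, and activity was scaled between no-enzyme and no-inhibitor controls.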

In test [12] the target is Tyrosine-protein kinase receptor UFO (Homo sapiens) (UniProt P30530). Kind of test: Inhibition of recombinant AXL at <10 uM by radiometric kinase assay. In short, it runs like this:
as §4

The target in test [13] is Insulin-like growth factor 1 receptor (Homo sapiens) (UniProt P08069). The experiment in a line: Inhibition of recombinant IGF1R at <10 uM by radiometric kinase assay. In outline:
as §4

The target of test [14] is Hepatocyte growth factor receptor (Homo sapiens) (UniProt P08581). Kind of test: Inhibition of recombinant MET at <10 uM by radiometric kinase assay. In outline:
as §4

Test [15] deals with Serine/threonine-protein kinase N1 (Homo sapiens) (UniProt Q16512). The experiment in a line: Inhibition of recombinant PRK1 at <10 uM by radiometric kinase assay. In outline:
as §4

The target in test [16] is Proto-oncogene tyrosine-protein kinase Src (Homo sapiens) (UniProt P12931). Kind of test: Inhibition of recombinant SRC at <10 uM by radiometric kinase assay. In outline:
as §4

Where a name gives a salt, the structure may show the parent alone. The source made the active and inactive calls. The rule behind the calls is not given here.

T1 sequence (P31749 whole entry): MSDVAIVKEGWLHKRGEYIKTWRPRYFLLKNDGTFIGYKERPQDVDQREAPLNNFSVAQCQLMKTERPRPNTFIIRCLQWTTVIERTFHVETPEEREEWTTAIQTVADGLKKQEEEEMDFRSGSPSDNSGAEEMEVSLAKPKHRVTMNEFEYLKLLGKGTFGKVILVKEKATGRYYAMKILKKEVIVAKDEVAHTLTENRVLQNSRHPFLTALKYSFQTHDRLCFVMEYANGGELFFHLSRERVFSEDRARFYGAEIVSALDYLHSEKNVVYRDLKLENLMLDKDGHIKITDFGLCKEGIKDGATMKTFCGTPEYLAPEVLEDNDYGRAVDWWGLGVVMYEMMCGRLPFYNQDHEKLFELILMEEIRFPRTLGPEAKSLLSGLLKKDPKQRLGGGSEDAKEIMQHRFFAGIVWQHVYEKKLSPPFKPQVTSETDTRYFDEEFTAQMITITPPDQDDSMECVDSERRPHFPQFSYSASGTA
T4 sequence (P53350 whole entry): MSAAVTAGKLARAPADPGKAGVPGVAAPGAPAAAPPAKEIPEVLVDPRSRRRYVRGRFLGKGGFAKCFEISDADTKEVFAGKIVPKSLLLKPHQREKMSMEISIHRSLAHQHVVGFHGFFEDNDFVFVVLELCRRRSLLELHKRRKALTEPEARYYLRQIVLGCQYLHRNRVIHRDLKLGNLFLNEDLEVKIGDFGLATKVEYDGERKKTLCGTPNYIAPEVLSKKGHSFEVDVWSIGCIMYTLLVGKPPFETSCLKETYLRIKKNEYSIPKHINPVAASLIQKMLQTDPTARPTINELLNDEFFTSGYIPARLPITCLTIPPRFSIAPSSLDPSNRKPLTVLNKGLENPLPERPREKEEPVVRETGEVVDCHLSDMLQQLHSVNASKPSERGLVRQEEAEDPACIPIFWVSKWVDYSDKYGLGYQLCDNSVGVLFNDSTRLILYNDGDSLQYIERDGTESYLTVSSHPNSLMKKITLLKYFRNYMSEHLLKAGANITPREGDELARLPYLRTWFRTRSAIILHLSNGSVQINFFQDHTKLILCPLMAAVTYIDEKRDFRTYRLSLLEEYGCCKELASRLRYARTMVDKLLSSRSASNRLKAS
T5 sequence (P35968 whole entry): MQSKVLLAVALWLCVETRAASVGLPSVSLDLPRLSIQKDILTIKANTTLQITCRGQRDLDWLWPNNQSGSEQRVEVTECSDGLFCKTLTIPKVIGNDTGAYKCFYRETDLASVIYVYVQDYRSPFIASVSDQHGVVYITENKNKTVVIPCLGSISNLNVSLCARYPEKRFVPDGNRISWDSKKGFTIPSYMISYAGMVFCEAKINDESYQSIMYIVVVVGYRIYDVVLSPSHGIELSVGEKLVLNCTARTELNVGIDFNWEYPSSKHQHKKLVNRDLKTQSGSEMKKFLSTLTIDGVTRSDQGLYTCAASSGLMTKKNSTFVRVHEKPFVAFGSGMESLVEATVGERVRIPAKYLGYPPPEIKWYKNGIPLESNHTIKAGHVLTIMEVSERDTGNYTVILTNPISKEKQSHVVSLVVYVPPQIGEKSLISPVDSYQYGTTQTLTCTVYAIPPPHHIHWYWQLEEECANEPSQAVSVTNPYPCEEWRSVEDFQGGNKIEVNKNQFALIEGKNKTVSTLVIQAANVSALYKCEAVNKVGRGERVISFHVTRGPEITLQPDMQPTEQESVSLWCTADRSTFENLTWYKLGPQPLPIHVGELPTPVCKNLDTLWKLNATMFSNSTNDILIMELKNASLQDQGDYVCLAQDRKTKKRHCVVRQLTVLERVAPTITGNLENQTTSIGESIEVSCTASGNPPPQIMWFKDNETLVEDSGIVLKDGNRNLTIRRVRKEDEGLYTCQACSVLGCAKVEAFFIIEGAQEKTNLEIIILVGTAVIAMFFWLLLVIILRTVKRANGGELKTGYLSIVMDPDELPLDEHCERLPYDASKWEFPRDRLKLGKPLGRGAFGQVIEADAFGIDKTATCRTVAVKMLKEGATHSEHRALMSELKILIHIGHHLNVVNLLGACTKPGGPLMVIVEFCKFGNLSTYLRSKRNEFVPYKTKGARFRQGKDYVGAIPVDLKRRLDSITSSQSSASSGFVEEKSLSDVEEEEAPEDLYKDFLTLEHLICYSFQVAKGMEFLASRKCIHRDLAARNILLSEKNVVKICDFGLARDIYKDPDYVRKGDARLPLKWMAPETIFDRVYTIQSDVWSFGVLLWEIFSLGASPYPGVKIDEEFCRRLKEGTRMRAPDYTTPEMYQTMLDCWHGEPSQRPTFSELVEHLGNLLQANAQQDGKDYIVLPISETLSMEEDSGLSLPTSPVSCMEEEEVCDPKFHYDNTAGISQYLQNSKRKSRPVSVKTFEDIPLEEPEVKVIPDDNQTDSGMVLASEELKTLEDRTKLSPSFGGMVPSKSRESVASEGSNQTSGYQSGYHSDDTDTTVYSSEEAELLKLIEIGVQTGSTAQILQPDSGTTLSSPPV
Chain of Tyrosine-protein kinase receptor UFO (Homo sapiens) (P30530 whole entry): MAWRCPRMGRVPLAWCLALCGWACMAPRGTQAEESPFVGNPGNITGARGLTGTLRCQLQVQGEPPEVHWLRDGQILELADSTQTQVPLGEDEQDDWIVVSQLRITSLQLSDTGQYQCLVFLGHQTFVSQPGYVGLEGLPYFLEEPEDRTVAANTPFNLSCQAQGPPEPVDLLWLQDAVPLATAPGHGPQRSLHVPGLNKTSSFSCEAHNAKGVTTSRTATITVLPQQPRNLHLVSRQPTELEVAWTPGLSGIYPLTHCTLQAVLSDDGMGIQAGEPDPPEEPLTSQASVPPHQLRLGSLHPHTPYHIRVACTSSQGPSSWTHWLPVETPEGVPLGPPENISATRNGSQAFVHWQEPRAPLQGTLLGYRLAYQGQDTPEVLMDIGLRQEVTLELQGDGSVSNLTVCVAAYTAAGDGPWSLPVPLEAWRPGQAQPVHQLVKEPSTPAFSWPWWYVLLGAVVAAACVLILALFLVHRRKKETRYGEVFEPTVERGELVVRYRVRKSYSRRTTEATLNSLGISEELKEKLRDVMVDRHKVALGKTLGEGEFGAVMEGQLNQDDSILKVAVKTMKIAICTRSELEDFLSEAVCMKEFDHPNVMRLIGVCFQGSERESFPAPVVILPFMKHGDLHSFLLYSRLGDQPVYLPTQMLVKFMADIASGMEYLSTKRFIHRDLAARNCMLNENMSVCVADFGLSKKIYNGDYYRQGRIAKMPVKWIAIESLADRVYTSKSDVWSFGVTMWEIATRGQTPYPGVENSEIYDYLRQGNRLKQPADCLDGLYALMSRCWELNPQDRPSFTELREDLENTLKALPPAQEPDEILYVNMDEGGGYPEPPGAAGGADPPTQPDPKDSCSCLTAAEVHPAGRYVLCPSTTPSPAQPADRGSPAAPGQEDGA

On to `CCN(CC)CCNC(=O)c1c(C)[nH]c(/C=C2\C(=O)Nc3ccc(F)cc32)c1C` [SUNITINIB], for which the GI50 stood at 1.3 µM in the test on SW-620; 2 µM with MDA-MB-435; 3.2 µM in the test on OVCAR-3; 0.63 µM in the test with CAKI-1; 2 µM with MCF7; 7.9 µM in the test with EKVX. In addition, the GI50 in the test on HT-29 was 1.6 µM; with SNB-19 it was 10 µM; in the test with UACC-257, 4 µM; in the test with TK-10 it was 6.3 µM.

Take `COc1ccc(Nc2ncc3c(n2)-c2ccccc2NC(=O)C3)cc1O`: the IC50 in test [1] is over 100 µM; at Aurora kinase B [2] it was 3 µM; on Focal adhesion kinase 1 [3], 0.64 µM. For the same compound, the GI50 came out at 0.44 µM with SW-620; 0.2 µM in the test with MDA-MB-435; 0.55 µM with OVCAR-3; 0.15 µM in the test with CAKI-1; 0.79 µM in the test on MCF7; 4.1 µM in the test on EKVX. The GI50 in the test on HT-29 is 3.4 µM; in the test on SNB-19, 21 µM; in the test on UACC-257, 19 µM; in the test with TK-10, 4.1 µM.

As to `COc1ccc(Nc2nccc(-c3nc4ccccc4n3C)n2)cc1O`, the IC50 is over 100 µM in [1], 6 µM at Aurora kinase B [2] and 1.2 µM in test [4]. In addition, the GI50 was 0.62 µM in the test with SW-620; 0.19 µM with MDA-MB-435; 0.93 µM with OVCAR-3; 0.86 µM with CAKI-1; 0.47 µM in the test on MCF7; 17 µM in the test on EKVX. Moreover, the GI50 in the test on HT-29 came out at 27 µM; with SNB-19 it was 10 µM; in the test on UACC-257 it was 5.5 µM; in the test on TK-10 it was 26 µM.

Consider `Cn1c(-c2ccnc(Nc3ccc(N4CCOCC4)cc3)n2)nc2ccccc21`, for which the concentration for half-maximal inhibition (IC50) in [1] is over 100 µM; at Aurora kinase B [2] it was over 100 µM; at Focal adhesion kinase 1 [3], 24 µM; in [5] it was 69 µM; in test [4], over 100 µM. In addition, the inhibition entry (in [6]; at Aurora kinase B [7]; on Focal adhesion kinase 1 [8]; in test [9]; in test [10]; in [11]) was “inactive” each time. The inhibition result in test [12], in test [13], in test [14], in test [15] and in [16] was “inactive” in each case.

For the compound `CNC(=O)c1cc(Oc2ccc(NC(=O)Nc3ccc(Cl)c(C(F)(F)F)c3)cc2)ccn1` [SORAFENIB TOSYLATE], the GI50 in the test with SW-620 was determined as 3.2 µM; with MDA-MB-435, 2 µM; in the test on OVCAR-3 it was 3.2 µM; with CAKI-1, 3.2 µM; in the test with MCF7, 2.5 µM; with EKVX, 2.5 µM. In addition, the GI50 is 2.5 µM in the test with HT-29, 3.2 µM in the test on SNB-19, 2 µM with UACC-257 and 5 µM in the test with TK-10.

A word on the GI50: it is the concentration at which growth is held to half of that of the control. What is called IC50 is the concentration at which inhibition is half-maximal.

Values taken from ChEMBL document CHEMBL2034932, “2-Anilino-4-(benzimidazol-2-yl)pyrimidines--a multikinase inhibitor scaffold with antiproliferative activity toward cancer cell lines” (Eur J Med Chem, 2012).
